From ChEMBL document CHEMBL1806428, “Design and synthesis of spiro derivatives of parthenin as novel anti-cancer agents” (Eur J Med Chem, 2011)
Active and inactive are the calls of the source. The rule behind the calls is not given here.

Tests used:
SW-620 [1] = assay: Induction of apoptosis in human SW620 cells assessed as DNA fragmentation at 5 uM after 6 hrs by gel electrophoresis; format: functional, cell-based
SW-620 [2] = assay: Cell cycle arrest in human SW620 cells assessed as increase in sub-G1 DNA content at 5 uM after 24 hrs using propidium iodide staining by flow cytometry (reference value: 3.45%); format: functional
Ehrlich [3] = assay: Antitumor activity against mouse EAC cells transplanted in Swiss albino mouse assessed as decrease in tumor cells in ascetic fluid at 10 mg/kg, ip administered for 9 days (reference value: 4.57+/-0.39 mL); format: functional, organism-based; design: dose 10 mg/kg
How it was run: (§1)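 EAC ascites model: mice of the same sex, 20 ± 3 g, injected intraperitoneally with 1 × 10^7 cells from a donor bearing 8–10 day old ascites tumor (day 0). Randomised the next day, 7 per test group and 10 controls. Doses were suspended in 1% gum acacia and given i.p. for nine consecutive days; controls received saline 0.2 mL i.p. On day 12, ascitic fluid volume and tumor cell count were measured, and % inhibition was calculated from cell number versus control.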

[4] = Antitumor activity against mouse Ehrlich Ascites tumor xenografted in Swiss albino mouse assessed as decrease in tumor weight at 10 mg/kg, ip administered for 9 days (reference value: 1708+/-51.07 mg); format: functional; conditions: route intraperitoneal
Mus musculus [5] = assay: Toxicity in ip dosed Swiss albino mouse transplanted with mouse EAC cells assessed as mortality administered for 9 days; format: organism-based, Ehrlich; conditions: in vivo, 216 h; how it was run: as §1
Mus musculus [6] = assay: Toxicity in Swiss albino mouse transplanted with EAC cells assessed as mortality at 50 mg/kg, ip administered for 9 days measured on day 2nd; format: organism-based, Ehrlich; design: dose 50 mg/kg, route intraperitoneal; conditions: in vivo, 216 h; how it was run: as §1
[7] = Antitumor activity against mouse EAC cells transplanted in Swiss albino mouse assessed as tumor growth inhibition at 10 mg/kg, ip administered for 9 days (reference value: 4.57+/-0.39 mL); format: functional; conditions: Ehrlich, 216 h, route intraperitoneal, read-out: GI; how it was run: as §1
[8] = Antitumor activity against mouse Ehrlich Ascites tumor xenografted in Swiss albino mouse assessed as tumor growth inhibition at 10 mg/kg, ip administered for 9 days measured on day 13; format: functional; conditions: route intraperitoneal, read-out: GI
Mus musculus [9] = assay: Toxicity in Swiss albino mouse transplanted with EAC cells assessed as mortality at 25 mg/kg, ip administered for 9 days measured on day 4th; format: organism-based, Ehrlich; design: dose 25 mg/kg, route intraperitoneal; conditions: in vivo, 216 h; how it was run: as §1
Mus musculus [10] = assay: Toxicity in Swiss albino mouse model of Ehrlich Ascites tumor assessed as mortality at 25 mg/kg, ip administered for 9 days measured on fourth day; format: organism-based; design: dose 25 mg/kg, route intraperitoneal; conditions: in vivo, 216 h
Ehrlich [11] = assay: Antitumor activity against mouse EAC cells transplanted in ip dosed Swiss albino mouse assessed as tumor growth inhibition administered for 9 days; format: functional, organism-based; how it was run: as §1
[12] = Antitumor activity against mouse EAC cells transplanted in Swiss albino mouse assessed as decrease in astic fluid volume at 10 mg/kg, ip administered for 9 days (reference value: 4.57+/-0.39 mL); format: functional, Ehrlich; conditions: route intraperitoneal; how it was run: as §1
Mus musculus [13] = assay: Toxicity in Swiss albino mouse transplanted with mouse EAC cells assessed as mortality at 25 mg/kg, ip administered for 9 days measured on day 2nd; format: organism-based, Ehrlich; design: dose 25 mg/kg, route intraperitoneal; conditions: in vivo, 216 h; how it was run: as §1
Mus musculus [14] = assay: Toxicity in Swiss albino mouse model of Ehrlich Ascites tumor assessed as mortality at 50 mg/kg, ip administered for 9 days measured on second day; format: organism-based; design: dose 50 mg/kg, route intraperitoneal; conditions: in vivo, 216 h
PC-3 = assay: Cytotoxicity against human PC3 cells assessed as cell growth after 48 hrs by sulforhodamine B assay; format: functional, cell-based; conditions: Homo sapiens, PC-3, 48 h
How it was run: (§2)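 Log-phase cells seeded at 10^4/well and allowed to attach for 24 h at 37 °C, 5% CO2. Exposed for 48 h to 0.1–100 (1:10 serial dilutions), four replicate wells per condition. Fixed with cold 50% TCA for 1 h at 4 °C, stained with sulforhodamine B, dye dissolved in Tris, OD read at 540 nm. Blank-subtracted growth expressed relative to untreated cells (100%); IC50 reported.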

SW-620 [15] = assay: Cytotoxicity against human SW620 cells assessed as cell growth after 48 hrs by sulforhodamine B assay; format: functional, cell-based; conditions: Homo sapiens, SW-620, 48 h; how it was run: as §2
Mus musculus [16] = assay: Toxicity in Swiss albino mouse transplanted with mouse EAC cells assessed as mortality at 50 mg/kg, ip administered for 9 days measured on day 3rd; format: organism-based, Ehrlich; design: dose 50 mg/kg, route intraperitoneal; conditions: in vivo, 216 h; how it was run: as §1
DU-145 = assay: Cytotoxicity against human DU145 cells assessed as cell growth after 48 hrs by sulforhodamine B assay; format: functional, cell-based; conditions: Homo sapiens, DU-145, 48 h; how it was run: as §2

Row | Compound | Activity (SW-620 [1]) | Activity (SW-620 [2]) | Activity (Ehrlich [3]) | Activity [4] | Activity (Mus musculus [5]) | Activity (Mus musculus [6]) | inhibition in vivo at 10 mg/kg [7] | inhibition in vivo at 10 mg/kg [8] | Activity (Mus musculus [9]) | Activity (Mus musculus [10]) | growth inhibition (GI) (Ehrlich [11]) | Activity [12] | Activity (Mus musculus [13]) | Activity (Mus musculus [14]) | IC50 (PC-3) | IC50 (SW-620 [15]) | Activity (Mus musculus [16]) | IC50 (DU-145)
1 | CC[C@@]1(O)C(=O)OCc2c1cc1n(c2=O)Cc2cc3ccccc3nc2-1 [CAMPTOTHECIN] | Active | 60% |  |  |  |  |  |  |  |  |  |  |  |  |  |  |  | 
2 | C=C1C(=O)O[C@@H]2[C@H]1CC[C@H](C)[C@]1(O)C=CC(=O)[C@@]21C [PARTHENIN] |  |  | Active | 1542.86 mg | Toxic | Toxic | 12% | 9.69% | Toxic | Toxic | Dose-dependent effect | 3.92 mL | Toxic | Toxic | 40.3 µM | 38.7 µM | Toxic | 31.1 µM
